Assay [1] addresses T1, Mitogen-activated protein kinase 12 (Homo sapiens) (UniProt P53778).
T1 sequence (whole entry): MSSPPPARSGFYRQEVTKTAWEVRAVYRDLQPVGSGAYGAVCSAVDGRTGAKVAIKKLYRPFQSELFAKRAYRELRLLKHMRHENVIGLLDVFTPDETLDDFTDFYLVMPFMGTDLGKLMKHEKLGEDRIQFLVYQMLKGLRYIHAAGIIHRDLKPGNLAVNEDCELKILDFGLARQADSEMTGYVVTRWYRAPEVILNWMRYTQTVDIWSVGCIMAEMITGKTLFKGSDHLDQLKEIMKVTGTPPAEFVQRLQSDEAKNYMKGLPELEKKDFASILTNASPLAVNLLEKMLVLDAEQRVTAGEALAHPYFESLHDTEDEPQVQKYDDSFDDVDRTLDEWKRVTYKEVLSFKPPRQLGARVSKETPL
The assay can be described thus: Inhibition of p38gamma (unknown origin) at 30 uM by microfluidic mobility shift assay relative to control. Summed up:
(§1)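 Single-point screen against a 24-kinase panel in a commercial microfluidic assay format. Compounds were tested at 30 µM, with ATP at approximately the Km,[ATP] of each enzyme. H-89 was included on each assay plate as an internal control.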

The target of assay [2] is T2, Mitogen-activated protein kinase 13 (Homo sapiens) (UniProt O15264).
T2 sequence (whole entry): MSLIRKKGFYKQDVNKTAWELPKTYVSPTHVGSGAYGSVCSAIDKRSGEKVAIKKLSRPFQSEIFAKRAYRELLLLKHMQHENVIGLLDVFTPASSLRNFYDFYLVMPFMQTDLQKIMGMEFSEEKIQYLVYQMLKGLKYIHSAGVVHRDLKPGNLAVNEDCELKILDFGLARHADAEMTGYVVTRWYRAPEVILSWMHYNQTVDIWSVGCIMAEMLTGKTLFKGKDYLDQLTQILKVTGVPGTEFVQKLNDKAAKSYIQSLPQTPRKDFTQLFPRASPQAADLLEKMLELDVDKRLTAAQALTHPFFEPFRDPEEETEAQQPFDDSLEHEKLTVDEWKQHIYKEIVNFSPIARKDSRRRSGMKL
The assay can be described thus: Inhibition of p38delta (unknown origin) at 30 uM by microfluidic mobility shift assay relative to control. In a few lines:
as §1

Assay [3] addresses T3, Testis-specific serine/threonine-protein kinase 2 (Homo sapiens) (UniProt Q96PF2).
T3 sequence (whole entry): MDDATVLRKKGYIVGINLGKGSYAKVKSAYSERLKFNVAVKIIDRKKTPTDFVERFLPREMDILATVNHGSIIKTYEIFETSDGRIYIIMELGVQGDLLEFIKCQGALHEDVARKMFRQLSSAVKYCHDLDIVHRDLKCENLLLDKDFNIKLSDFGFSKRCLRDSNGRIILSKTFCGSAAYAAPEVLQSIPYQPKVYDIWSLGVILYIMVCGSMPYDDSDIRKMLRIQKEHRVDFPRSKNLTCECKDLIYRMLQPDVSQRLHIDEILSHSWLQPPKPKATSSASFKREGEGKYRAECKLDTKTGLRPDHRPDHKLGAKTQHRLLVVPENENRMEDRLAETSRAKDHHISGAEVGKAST
The assay can be described thus: Inhibition of TSSK2 (unknown origin) at 30 uM by microfluidic mobility shift assay relative to control. In a few lines: as §1

For assay [4], the target named is Fibroblast growth factor receptor 4 (Homo sapiens) (UniProt P22455). The assay can be described thus: Inhibition of FGFR4 (unknown origin) at 30 uM by microfluidic mobility shift assay relative to control. Summed up: (§2)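 Single-point screen at 30 µM test compound across a 24-kinase panel in a microfluidic assay format. ATP was set near each enzyme's Km,[ATP]. […] The pan-AGC inhibitor H-89 served as an internal control on every assay plate.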
Sequence of Fibroblast growth factor receptor 4 (Homo sapiens) (P22455 22-802 limits assumed): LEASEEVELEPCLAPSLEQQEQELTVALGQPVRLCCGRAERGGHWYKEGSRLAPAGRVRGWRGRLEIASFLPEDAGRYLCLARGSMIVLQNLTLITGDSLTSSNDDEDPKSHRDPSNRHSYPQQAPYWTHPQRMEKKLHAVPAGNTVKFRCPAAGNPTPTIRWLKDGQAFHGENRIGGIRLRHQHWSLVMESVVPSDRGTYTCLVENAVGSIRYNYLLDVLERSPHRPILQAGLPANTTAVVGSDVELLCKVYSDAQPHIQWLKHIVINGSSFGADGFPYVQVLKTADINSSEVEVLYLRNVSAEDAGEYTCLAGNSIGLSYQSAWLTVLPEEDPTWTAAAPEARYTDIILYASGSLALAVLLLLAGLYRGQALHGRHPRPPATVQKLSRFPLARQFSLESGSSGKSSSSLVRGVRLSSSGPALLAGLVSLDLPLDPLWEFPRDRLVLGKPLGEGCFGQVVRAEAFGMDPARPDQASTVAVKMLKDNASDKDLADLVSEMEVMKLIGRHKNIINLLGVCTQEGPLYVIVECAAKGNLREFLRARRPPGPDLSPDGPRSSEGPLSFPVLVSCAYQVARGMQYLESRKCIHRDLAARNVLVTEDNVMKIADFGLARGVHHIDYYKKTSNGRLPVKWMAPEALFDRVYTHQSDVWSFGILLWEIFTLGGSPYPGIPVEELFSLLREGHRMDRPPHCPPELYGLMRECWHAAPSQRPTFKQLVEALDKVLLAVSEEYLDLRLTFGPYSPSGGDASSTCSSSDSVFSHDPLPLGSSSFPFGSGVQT

The target in assay [5] is Protein kinase C theta type (Homo sapiens) (UniProt Q04759). The assay can be described thus: Inhibition of PKCtheta (unknown origin) at 30 uM by microfluidic mobility shift assay relative to control. In a few lines: as §1
Sequence of Protein kinase C theta type (Homo sapiens) (Q04759 whole entry, looked up): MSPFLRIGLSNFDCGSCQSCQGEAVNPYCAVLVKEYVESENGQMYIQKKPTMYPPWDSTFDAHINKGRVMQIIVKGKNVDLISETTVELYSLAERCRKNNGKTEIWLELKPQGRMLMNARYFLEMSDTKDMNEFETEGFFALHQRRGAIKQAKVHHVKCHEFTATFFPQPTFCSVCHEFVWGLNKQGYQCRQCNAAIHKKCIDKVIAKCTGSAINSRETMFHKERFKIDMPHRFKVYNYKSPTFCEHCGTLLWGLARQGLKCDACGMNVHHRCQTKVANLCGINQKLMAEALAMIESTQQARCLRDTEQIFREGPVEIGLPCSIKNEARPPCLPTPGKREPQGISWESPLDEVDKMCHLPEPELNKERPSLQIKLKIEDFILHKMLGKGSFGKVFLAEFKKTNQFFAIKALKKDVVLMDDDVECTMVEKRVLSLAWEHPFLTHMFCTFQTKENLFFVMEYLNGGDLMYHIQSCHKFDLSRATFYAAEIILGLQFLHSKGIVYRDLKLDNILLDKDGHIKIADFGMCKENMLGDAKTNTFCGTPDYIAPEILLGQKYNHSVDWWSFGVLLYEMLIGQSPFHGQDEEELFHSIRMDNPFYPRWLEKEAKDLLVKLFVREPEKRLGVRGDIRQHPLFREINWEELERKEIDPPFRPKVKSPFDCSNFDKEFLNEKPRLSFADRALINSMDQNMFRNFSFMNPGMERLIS
Assay [6] concerns the target Protein kinase C beta type (Homo sapiens) (UniProt P05771). In words: Inhibition of PKCbeta-2 (unknown origin) at 30 uM by microfluidic mobility shift assay relative to control. In a few lines: as §2
Assay [7] deals with T4, Serine/threonine-protein kinase Sgk1 (Homo sapiens) (UniProt O00141).
T4 sequence (whole entry): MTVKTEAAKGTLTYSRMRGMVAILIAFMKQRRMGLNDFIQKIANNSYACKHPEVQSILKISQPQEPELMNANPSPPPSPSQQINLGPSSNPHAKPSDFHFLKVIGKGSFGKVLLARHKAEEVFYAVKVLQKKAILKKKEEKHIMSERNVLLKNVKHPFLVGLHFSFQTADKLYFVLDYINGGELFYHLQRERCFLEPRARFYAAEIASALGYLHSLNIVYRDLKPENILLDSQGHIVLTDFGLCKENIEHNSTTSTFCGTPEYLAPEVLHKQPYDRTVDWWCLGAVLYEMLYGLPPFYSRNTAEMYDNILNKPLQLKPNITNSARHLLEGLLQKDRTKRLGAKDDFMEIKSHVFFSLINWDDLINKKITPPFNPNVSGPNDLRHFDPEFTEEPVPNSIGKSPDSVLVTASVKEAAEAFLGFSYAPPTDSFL
The assay can be described thus: Inhibition of SGK1 (unknown origin) at 30 uM by microfluidic mobility shift assay relative to control. Summed up: as §1

Assay [8] deals with Tyrosine-protein kinase ABL2 (Homo sapiens) (UniProt P42684). The assay can be described thus: Inhibition of ARG (unknown origin) at 30 uM by microfluidic mobility shift assay relative to control. In a few lines: as §2
Sequence of Tyrosine-protein kinase ABL2 (Homo sapiens) (P42684 whole entry): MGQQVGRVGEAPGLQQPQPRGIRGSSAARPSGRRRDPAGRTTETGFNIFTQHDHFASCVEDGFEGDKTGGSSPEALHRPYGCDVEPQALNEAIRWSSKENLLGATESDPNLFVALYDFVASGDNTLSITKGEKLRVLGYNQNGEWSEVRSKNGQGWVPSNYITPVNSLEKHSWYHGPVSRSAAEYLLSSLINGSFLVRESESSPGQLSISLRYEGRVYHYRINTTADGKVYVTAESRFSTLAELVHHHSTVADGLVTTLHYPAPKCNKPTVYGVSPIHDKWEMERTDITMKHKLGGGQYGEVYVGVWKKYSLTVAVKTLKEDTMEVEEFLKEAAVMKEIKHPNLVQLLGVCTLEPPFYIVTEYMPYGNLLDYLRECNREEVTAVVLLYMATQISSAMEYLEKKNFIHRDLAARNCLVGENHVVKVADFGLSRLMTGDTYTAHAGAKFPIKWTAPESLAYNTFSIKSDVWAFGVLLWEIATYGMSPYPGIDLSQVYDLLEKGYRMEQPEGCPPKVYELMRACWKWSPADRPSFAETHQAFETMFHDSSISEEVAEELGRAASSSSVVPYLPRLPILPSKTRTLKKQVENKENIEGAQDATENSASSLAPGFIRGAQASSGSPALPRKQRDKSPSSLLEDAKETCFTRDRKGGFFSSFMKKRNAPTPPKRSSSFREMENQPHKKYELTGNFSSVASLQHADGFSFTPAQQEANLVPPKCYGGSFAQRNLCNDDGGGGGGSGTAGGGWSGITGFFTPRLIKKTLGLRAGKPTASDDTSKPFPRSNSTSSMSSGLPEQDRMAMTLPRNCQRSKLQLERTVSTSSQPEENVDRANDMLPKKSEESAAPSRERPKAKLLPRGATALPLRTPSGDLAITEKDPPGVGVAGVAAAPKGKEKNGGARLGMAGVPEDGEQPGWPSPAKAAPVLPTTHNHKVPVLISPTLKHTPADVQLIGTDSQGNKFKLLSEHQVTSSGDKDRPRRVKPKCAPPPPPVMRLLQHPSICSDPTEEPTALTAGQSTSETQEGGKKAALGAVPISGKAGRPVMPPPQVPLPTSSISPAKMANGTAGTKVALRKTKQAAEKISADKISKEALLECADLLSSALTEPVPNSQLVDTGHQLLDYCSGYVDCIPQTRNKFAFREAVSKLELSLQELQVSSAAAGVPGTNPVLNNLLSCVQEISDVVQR
Assay [9] has as its target AMP-activated protein kinase, AMPK (Homo sapiens) (UniProt P54646+O43741+P54619+Q9UGJ0+Q9Y478+Q13131+Q9UGI9). In words: Inhibition of AMPK (unknown origin) at 30 uM by microfluidic mobility shift assay relative to control. The class given is protein-complex assay. Summed up:
as §2

Assay [10] concerns the target Aurora kinase B (Homo sapiens) (UniProt Q96GD4). The assay can be described thus: Inhibition of AURB (unknown origin) at 30 uM by microfluidic mobility shift assay relative to control. In a few lines:
as §2

For the next assay, the species on record is Homo sapiens. In words: Inhibition of DCAMK (unknown origin) at 30 uM by microfluidic mobility shift assay relative to control. Summed up:
as §2

Sequence of Aurora kinase B (Homo sapiens) (Q96GD4 whole entry): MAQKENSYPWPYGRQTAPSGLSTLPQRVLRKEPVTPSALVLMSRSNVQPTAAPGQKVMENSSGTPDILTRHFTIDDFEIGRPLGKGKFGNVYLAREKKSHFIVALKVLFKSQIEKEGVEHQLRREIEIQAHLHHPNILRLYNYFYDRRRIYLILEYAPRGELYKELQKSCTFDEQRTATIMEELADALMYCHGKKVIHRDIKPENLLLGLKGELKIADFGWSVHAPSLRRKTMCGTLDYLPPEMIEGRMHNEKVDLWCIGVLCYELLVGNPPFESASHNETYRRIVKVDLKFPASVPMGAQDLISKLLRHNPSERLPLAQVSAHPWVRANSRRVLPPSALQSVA
Sequence of Protein kinase C beta type (Homo sapiens) (P05771 2-671 limits assumed): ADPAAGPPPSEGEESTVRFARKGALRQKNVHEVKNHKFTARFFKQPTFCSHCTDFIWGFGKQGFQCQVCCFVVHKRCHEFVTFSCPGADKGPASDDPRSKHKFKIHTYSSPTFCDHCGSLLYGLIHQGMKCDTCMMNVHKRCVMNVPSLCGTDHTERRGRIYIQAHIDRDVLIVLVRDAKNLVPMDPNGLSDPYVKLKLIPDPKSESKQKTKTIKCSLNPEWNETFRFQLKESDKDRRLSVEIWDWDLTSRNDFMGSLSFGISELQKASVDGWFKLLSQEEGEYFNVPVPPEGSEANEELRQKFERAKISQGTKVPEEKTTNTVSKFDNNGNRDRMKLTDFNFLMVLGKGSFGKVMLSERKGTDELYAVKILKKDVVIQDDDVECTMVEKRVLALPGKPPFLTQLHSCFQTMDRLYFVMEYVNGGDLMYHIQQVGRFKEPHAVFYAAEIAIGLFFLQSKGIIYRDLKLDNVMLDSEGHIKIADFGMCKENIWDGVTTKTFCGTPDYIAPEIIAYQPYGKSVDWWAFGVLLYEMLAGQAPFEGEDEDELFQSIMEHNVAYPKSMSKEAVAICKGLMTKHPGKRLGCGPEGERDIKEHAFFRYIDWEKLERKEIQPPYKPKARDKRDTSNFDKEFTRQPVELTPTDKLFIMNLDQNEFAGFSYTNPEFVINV

For `c1ccc(CC2CCC3(CCN(c4ncnc5[nH]cnc45)CC3)NC2)cc1` (racemic), the inhibition in [1] amounted to 3%; in [2] it was 4%; in assay [3] it was 7%; in [4] it was 7%; in assay [5], 17%; in assay [6] it was 13%. The inhibition in assay [7] was found to be 15%; in [8] it was 18%; in assay [9] it was 70%; in assay [10], 73%; in the assay listed under Homo sapiens, 13%.

As to `c1ccc(CC2CCNC3(CCN(c4ncnc5[nH]cnc45)CC3)C2)cc1` (racemic), the inhibition came out at 11% in assay [1]; 23% in assay [2]; 32% in assay [3]; 0% in assay [4]; 75% in [5]; 60% in [6]. The inhibition came out at 64% in assay [7]; 13% in [8]; 78% in assay [9]; 66% in assay [10]; 20% in the assay listed under Homo sapiens.

On to `c1ccc(C2CCNC3(CCN(c4ncnc5[nH]cnc45)CC3)C2)cc1` (racemic), for which the inhibition stood at 6% in [1]; 7% in assay [2]; 25% in [3]; 4% in assay [4]; 77% in assay [5]; 36% in assay [6]. Besides, the inhibition in [7] came out at 41%; in assay [8], 23%; in assay [9] it was 66%; in [10], 64%; in the assay filed under Homo sapiens, 17%.

In general, inhibition refers to the change of the read-out against control, counted positive when it falls.

These data come from ChEMBL document CHEMBL2417369, “Synthesis and evaluation of heteroaryl substituted diazaspirocycles as scaffolds to probe the ATP-binding site of protein kinases” (Bioorg Med Chem, 2013).
